In ChEMBL document CHEMBL1129951, “Synthesis and antitumor evaluation of new thiazolo[5,4-b]quinoline derivatives” (J Med Chem, 1997):

Tested on: A549
Test: In vitro cytotoxicity against A-549 (human lung carcinoma) cell line.
Assay type: functional, cell-based
Outline: (§1)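 Growth-inhibition screen adapted from Bergeron et al. Cells were kept in exponential growth in EMEM with 5% FCS, 10^-2 M sodium bicarbonate, penicillin G and streptomycin (0.1 g/L each) and 2.0 mM L-glutamine. P-388 was grown as a suspension and seeded at 1 × 10^4 cells/well. A-549 and HT-29 were grown as monolayers and seeded at 2 × 10^4 cells/well.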

| Compound | IC50 [µM] |
| --- | --- |
| CCN(CC)CCCNc1c2cc(C)ccc2nc2sc(SC)nc12 | 5.4 |
| Oc1c2cc(F)ccc2nc2sc(Cl)nc12 | 7.4 |
| Cc1ccc2nc3sc(Cl)nc3c(O)c2c1 | 34.6 |
| CSc1nc2c(O)c3ccccc3nc2s1 | > 70.2 |
| CS(=O)(=O)c1nc2c(O)c3ccccc3nc2s1 | 32.4 |
| CCN(CC)CCNc1nc2c(O)c3cc(C)ccc3nc2s1 | 5.6 |
| CN1CCN(c2nc3c(O)c4cc(F)ccc4nc3s2)CC1 | > 56.4 |
| Cc1ccc2nc3sc(S(C)(=O)=O)nc3c(O)c2c1 | > 60.4 |
| CS(=O)(=O)c1nc2c(O)c3cc(F)ccc3nc2s1 | 6 |
| CSc1nc2c(N(C)CCCN(C)C)c3ccccc3nc2s1 | 12.1 |
| CCN(CC)CCNc1nc2c(O)c3ccccc3nc2s1 | 7.22 |
| CCN(CC)CCNc1nc2c(O)c3cc(F)ccc3nc2s1 | 2.9 |
| CSc1nc2c(O)c3cc(C)ccc3nc2s1 | > 66.9 |
| CSc1nc2c(O)c3cc(F)ccc3nc2s1 | > 66.1 |
| Cc1ccc2nc3sc(N4CCN(C)CC4)nc3c(O)c2c1 | 29.6 |
| CN1CCN(c2nc3c(O)c4ccccc4nc3s2)CC1 | 18.8 |
| Oc1c2ccccc2nc2sc(Cl)nc12 | 11.6 |
| CCN(CC)CCCNc1c2ccccc2nc2sc(SC)nc12 | 6 |

Tested on: not listed separately
Test: pKa value was determined by differential pulse polarography
Assay type: physicochemical

| pKa | Compound |
| --- | --- |
| 7.9 | CCN(CC)CCCNc1c2cc(C)ccc2nc2sc(SC)nc12 |
| 4.9 | Oc1c2cc(F)ccc2nc2sc(Cl)nc12 |
| 5 | Cc1ccc2nc3sc(Cl)nc3c(O)c2c1 |
| 5.2 | CS(=O)(=O)c1nc2c(O)c3ccccc3nc2s1 |
| 4.6 | CSc1nc2c(O)c3cc(C)ccc3nc2s1 |
| 7.5 | CCN(CC)CCCNc1c2ccccc2nc2sc(SC)nc12 |

More lines, now with the values behind:

| Compound | pKa |
| --- | --- |
| CSc1nc2c(O)c3ccccc3nc2s1 | 5.9 |
| CCN(CC)CCNc1nc2c(O)c3cc(C)ccc3nc2s1 | 8.4 |
| CN1CCN(c2nc3c(O)c4cc(F)ccc4nc3s2)CC1 | 8 |
| Cc1ccc2nc3sc(S(C)(=O)=O)nc3c(O)c2c1 | 4 |
| CS(=O)(=O)c1nc2c(O)c3cc(F)ccc3nc2s1 | 5.5 |
| CSc1nc2c(N(C)CCCN(C)C)c3ccccc3nc2s1 | 6.5 |
| CCN(CC)CCNc1nc2c(O)c3ccccc3nc2s1 | 9.3 |
| CCN(CC)CCNc1nc2c(O)c3cc(F)ccc3nc2s1 | 8.3 |
| CSc1nc2c(O)c3cc(F)ccc3nc2s1 | 5.7 |
| Cc1ccc2nc3sc(N4CCN(C)CC4)nc3c(O)c2c1 | 10 |
| CN1CCN(c2nc3c(O)c4ccccc4nc3s2)CC1 | 8.6 |
| Oc1c2ccccc2nc2sc(Cl)nc12 | 5.9 |

Tested on: HT-29
Test: In vitro cytotoxicity against HT-29 (human colon) cell line.
Assay type: functional, cell-based
Outline: as §1

| Compound | IC50 [µM] |
| --- | --- |
| CCN(CC)CCCNc1c2cc(C)ccc2nc2sc(SC)nc12 | 5.4 |
| Oc1c2cc(F)ccc2nc2sc(Cl)nc12 | 7.4 |
| Cc1ccc2nc3sc(Cl)nc3c(O)c2c1 | 34.6 |
| CSc1nc2c(O)c3ccccc3nc2s1 | > 70.2 |
| CS(=O)(=O)c1nc2c(O)c3ccccc3nc2s1 | 32.4 |
| CCN(CC)CCNc1nc2c(O)c3cc(C)ccc3nc2s1 | 3.3 |
| CN1CCN(c2nc3c(O)c4cc(F)ccc4nc3s2)CC1 | > 56.4 |
| Cc1ccc2nc3sc(S(C)(=O)=O)nc3c(O)c2c1 | > 60.4 |
| CS(=O)(=O)c1nc2c(O)c3cc(F)ccc3nc2s1 | 6 |
| CSc1nc2c(N(C)CCCN(C)C)c3ccccc3nc2s1 | 12.1 |
| CCN(CC)CCNc1nc2c(O)c3ccccc3nc2s1 | 7.22 |
| CCN(CC)CCNc1nc2c(O)c3cc(F)ccc3nc2s1 | 5 |
| CSc1nc2c(O)c3cc(C)ccc3nc2s1 | > 66.9 |
| CSc1nc2c(O)c3cc(F)ccc3nc2s1 | > 66.1 |
| Cc1ccc2nc3sc(N4CCN(C)CC4)nc3c(O)c2c1 | 17 |
| CN1CCN(c2nc3c(O)c4ccccc4nc3s2)CC1 | 18.8 |
| Oc1c2ccccc2nc2sc(Cl)nc12 | 11.6 |
| CCN(CC)CCCNc1c2ccccc2nc2sc(SC)nc12 | 6 |

Tested on: P388
Test: In vitro cytotoxicity against P-388 (mouse leukemia) cell line.
Assay type: functional, cell-based
Outline: as §1

| Compound | IC50 [µM] |
| --- | --- |
| CCN(CC)CCCNc1c2cc(C)ccc2nc2sc(SC)nc12 | 5.4 |
| Oc1c2cc(F)ccc2nc2sc(Cl)nc12 | 7.4 |
| Cc1ccc2nc3sc(Cl)nc3c(O)c2c1 | 34.6 |
| CSc1nc2c(O)c3ccccc3nc2s1 | > 70.2 |
| CS(=O)(=O)c1nc2c(O)c3ccccc3nc2s1 | 32.4 |
| CCN(CC)CCNc1nc2c(O)c3cc(C)ccc3nc2s1 | 3.3 |
| CN1CCN(c2nc3c(O)c4cc(F)ccc4nc3s2)CC1 | > 56.4 |
| Cc1ccc2nc3sc(S(C)(=O)=O)nc3c(O)c2c1 | > 60.4 |
| CS(=O)(=O)c1nc2c(O)c3cc(F)ccc3nc2s1 | 6 |
| CSc1nc2c(N(C)CCCN(C)C)c3ccccc3nc2s1 | 12.1 |
| CCN(CC)CCNc1nc2c(O)c3ccccc3nc2s1 | 5.76 |
| CCN(CC)CCNc1nc2c(O)c3cc(F)ccc3nc2s1 | 1.65 |
| CSc1nc2c(O)c3cc(C)ccc3nc2s1 | > 66.9 |
| CSc1nc2c(O)c3cc(F)ccc3nc2s1 | > 66.1 |
| Cc1ccc2nc3sc(N4CCN(C)CC4)nc3c(O)c2c1 | 16.9 |
| CN1CCN(c2nc3c(O)c4ccccc4nc3s2)CC1 | 18.8 |
| Oc1c2ccccc2nc2sc(Cl)nc12 | 5.3 |
| CCN(CC)CCCNc1c2ccccc2nc2sc(SC)nc12 | 6 |
